Consider two compounds from ChEMBL document CHEMBL4330106, “A new class of pentapeptide KISS1 receptor agonists with hypothalamic-pituitary-gonadal axis activation” (Bioorg Med Chem Lett, 2019).

Molecules are shown by their SMILES. The source made the active and inactive calls. The calls are words filed in the database; no cut-off is given here. A value given as a limit tells only on which side of the number the result lay.

Series [1] concerns the target KiSS-1 receptor (Homo sapiens, UniProt Q969F8). The experiment in a line: Agonist activity at human KISS1R expressed in CHO cells assessed as increase in calcium mobilization measured at 2 secs interval for 2 mins by fluo-4 NW dye based FLIPR assay. Type of series: functional, cell-based. Put shortly: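 Ligand-induced Ca2+ rise in CHO cells expressing human KISS1R, read on a fluorometric imaging plate reader (FLIPR); agonist potency reported as EC50 (nM).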
On the technique in general: Calcium assays in cells follow changes in intracellular calcium, usually with a dye or a luminescent sensor.

Series [2] can be described thus: Stability in Sprague-Dawley rat serum assessed as parent compound remaining at 10 ug/ml measured immediately by LC-MS/MS analysis. Type of series: ADME, cell-free. Particulars: read-out: Stability. Put shortly: (§1)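 10 µL of 10 μg/mL aqueous peptide stock added to 990 μL pre-warmed SD rat serum (final 0.1 μg/mL), 37 °C. Aliquots taken at 0, 5, 15, 30, 60, 120 min. Quenched with formic acid/methanol and acetonitrile, centrifuged, internal standard added, quantified by LC/MS/MS. Result is percent remaining; n = 2.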

The nature of series [3]: Stability in Sprague-Dawley rat serum assessed as parent compound remaining at 10 ug/ml measured after 5 mins by LC-MS/MS analysis. Type of series: ADME, cell-free. Particulars: read-out: Stability. Put shortly:
as §1

Series [4] can be described thus: Stability in Sprague-Dawley rat serum assessed as parent compound remaining at 10 ug/ml measured after 15 mins by LC-MS/MS analysis. The series is classed as ADME, cell-free. Conditions: read-out: Stability. In short, it runs like this:
as §1

Series [5] can be described thus: Stability in Sprague-Dawley rat serum assessed as parent compound remaining at 10 ug/ml measured after 30 mins by LC-MS/MS analysis. Type of series: ADME, cell-free. Conditions: read-out: Stability. In short, it runs like this:
as §1

A short description of series [6]: Stability in Sprague-Dawley rat serum assessed as parent compound remaining at 10 ug/ml measured after 60 mins by LC-MS/MS analysis. Type of series: ADME, cell-free. Conditions: read-out: Stability. Put shortly: as §1
Series [7] can be described thus: Stability in Sprague-Dawley rat serum assessed as parent compound remaining at 10 ug/ml measured after 120 mins by LC-MS/MS analysis. Particulars: read-out: Stability. Type of series: ADME, cell-free. Put shortly:
as §1

Series [8] is described as follows: Half life in Sprague-Dawley rat serum at 10 ug/ml by LC-MS/MS analysis. The series is classed as ADME, cell-free. In short, it runs like this: as §1
The nature of series [9]: Solubility of the compound in water. The series is classed as physicochemical.
Series [10] in a line: Solubility of the compound in saline. The series is classed as physicochemical.
Series [11] can be described thus: Retention time of the compound by reverse-phase HPLC method. The series is classed as physicochemical. In short, it runs like this:
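RP-HPLC on C18 monolith column. Linear gradient of 0.1% TFA water / 0.1% TFA acetonitrile, A/B 95/5 to 35/65 over 10 min, 3.0 mL/min.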

For series [12], the target named is KiSS-1 receptor (Rattus norvegicus, UniProt Q924U1). The experiment in a line: Agonist activity at rat KISS1R.
Chain of KiSS-1 receptor (Rattus norvegicus, UniProt Q924U1) (Q924U1 whole entry, the tested form may be a part): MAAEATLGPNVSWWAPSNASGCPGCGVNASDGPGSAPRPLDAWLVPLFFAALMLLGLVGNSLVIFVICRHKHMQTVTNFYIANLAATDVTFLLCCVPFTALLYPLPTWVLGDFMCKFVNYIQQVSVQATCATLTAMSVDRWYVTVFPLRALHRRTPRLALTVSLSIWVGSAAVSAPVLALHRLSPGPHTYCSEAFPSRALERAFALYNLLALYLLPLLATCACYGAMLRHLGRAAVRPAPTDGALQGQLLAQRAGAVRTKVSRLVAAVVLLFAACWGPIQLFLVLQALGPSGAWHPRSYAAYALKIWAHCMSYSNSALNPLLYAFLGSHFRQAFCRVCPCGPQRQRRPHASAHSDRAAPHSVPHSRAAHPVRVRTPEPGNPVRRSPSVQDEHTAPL
The test system of series [13] is Rattus norvegicus. The experiment in a line: Suppression of plasma testosterone level in Crl:CD(SD) rat at 5 to 20 nmol/hr administered via subcutaneous osmotic pumps measured after 6 days by radioimmunoassay. Type of series: ADME, organism-based. Particulars: in vivo, sc, 144 h. In short, it runs like this: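 Five 9-week-old male Crl:CD (SD) rats per group received continuous subcutaneous infusion by osmotic pump for 6 days: leuprolide 2 nmol/h, or test peptide 5, 10, 20 nmol/h from 5–20 mM aqueous solution. Plasma testosterone measured by radioimmunoassay. Distilled-water control; Dunnett's test; mean ± SD.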

Series [14] can be described thus: Drug uptake in Crl:CD(SD) rat plasma administered via subcutaneous osmotic pumps every 1 hr after 6 days by LC/MS analysis. The series is classed as ADME, cell-free. Particulars: sc, 144 h. Put shortly:
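9-week-old male Crl:CD (SD) rats (five per group) implanted subcutaneously with osmotic pumps of 5, 10 or 20 mM aqueous peptide, delivering 5, 10, 20 nmol/h for 6 days. Steady-state plasma measured by LC/MS after protein precipitation with organic solvent; mean ± SD.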

Series [15] deals with Rattus norvegicus. The experiment in a line: Stimulation of plasma luteinizing hormone release in sc dosed Crl:CD(SD) rat administered as single bolus dose measured after 1 to 8 hrs. The series is classed as functional, organism-based. In short, it runs like this:
(§2)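 Single subcutaneous bolus of 10, 100 or 1000 nmol/kg in 9-week-old male Crl:CD (SD) rats, n = 5, saline vehicle. Plasma LH measured 1, 2, 4 and 8 h post-dose. AUC0–8h (ng·h/mL) calculated per rat. One-tailed Williams' test versus vehicle; mean ± SD.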

In series [16] the test system is Rattus norvegicus. The experiment in a line: Increase in plasma luteinizing hormone AUC (0 to 8 hrs) in Crl:CD(SD) rat at 100 nmol/kg, sc administered as single bolus dose. Type of series: functional, organism-based. Put shortly:
as §2

Chain of KiSS-1 receptor (Homo sapiens, UniProt Q969F8) (Q969F8 whole entry): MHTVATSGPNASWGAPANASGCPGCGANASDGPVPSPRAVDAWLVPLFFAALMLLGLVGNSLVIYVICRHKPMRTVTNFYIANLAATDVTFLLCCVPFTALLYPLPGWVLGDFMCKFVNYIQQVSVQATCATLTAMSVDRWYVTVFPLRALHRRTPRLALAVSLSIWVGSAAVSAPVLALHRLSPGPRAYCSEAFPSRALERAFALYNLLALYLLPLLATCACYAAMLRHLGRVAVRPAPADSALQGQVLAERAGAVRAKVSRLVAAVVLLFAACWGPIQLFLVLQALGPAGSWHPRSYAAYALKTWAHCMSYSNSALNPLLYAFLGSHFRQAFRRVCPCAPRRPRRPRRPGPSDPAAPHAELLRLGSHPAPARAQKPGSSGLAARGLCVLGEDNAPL

Take `CC(C)C[C@H](NC(=O)CNC(=O)[C@H](Cc1ccccc1)NC(=O)[C@H](CO)NC(=O)[C@H](CC(N)=O)NC(=O)[C@H](Cc1c[nH]c2ccccc12)NC(=O)[C@H](CC(N)=O)NC(=O)[C@@H](N)Cc1ccc(O)cc1)C(=O)N[C@@H](CCCNC(=N)N)C(=O)N[C@@H](Cc1ccccc1)C(N)=O` [KISSPEPTIN-10]: the EC50 in series [1] amounted to 0.087 nM. The remaining at 0 min, 10 ug/ml in series [2] stood at 100%. Also, in series [3], the remaining at 5 min, 10 ug/ml is 1.5%. Moreover, the remaining at 0.25 h, 10 ug/ml in [4] was < 0.5%. The remaining at 0.5 h, 10 ug/ml in [5] is < 0.5%. The remaining at 1 h, 10 ug/ml in [6] is < 0.5%. Besides, the remaining at 2 h, 10 ug/ml in [7] was < 0.5%. The half-life at 10 ug/ml in series [8] was < 5 min.
Regarding `CNC(=N)NCCC[C@H](NC(=O)[C@H](CC(C)C)NC(=O)NNC(=O)[C@H](Cc1ccccc1)NC(=O)c1ccncc1)C(=O)N[C@@H](Cc1c[nH]c2ccccc12)C(N)=O`, the EC50 turned out to be 0.068 nM in [1] and 1.2 nM in [12]. Besides, the solubility in [9] is > 20 mg/mL; in series [10], > 1 mg/mL. Further, the Retention_time in [11] came to 4.48 min. Besides, the Activity entry was “Non-Toxic” in [13] and “Dose-dependent effect” in series [15]. In addition, the Drug uptake result in series [14] is “Dose-dependent effect”. In addition, in [16], the outcome was Active.

For orientation: EC50 means the concentration at which the effect is half-maximal. One may read the half-life as the time in which the quantity being followed falls by half. As usually defined, the solubility is how much of the substance goes into solution per volume.
